Reference: PubChem BioAssay
Calls of active or inactive are those of the source.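 The calls were made as follows, unless noted: active = compounds giving at least 50% inhibition in the cell-based MKP-3 phosphatase rescue imaging test; inactive = the rest.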

Tests used:
[1] = inhibitors of TNFa-induced NFkB p65 translocation, primary screen, imaging, HUVEC, MLSMR starter and 10KST1 sets (AID 438;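 active = inhibition above 20% together with a positive visual image hit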;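 also: compound added about 3h40 before a 20 min TNFalpha stimulation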;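 as to inhibition: signal is the nuclear over cytoplasmic p65 intensity ratio per well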); conditions: HUVEC TNFa-induced p65 nuclear translocation; cell count: measured here: nuclei count (cytotoxicity indicator), at 2.08 µM; inhibition: at 2 µM, stronger effect = higher value, 0% TNFa-plus-vehicle, 100% no-TNFa wells
[2] = inhibitors of E-selectin induction by TNFa, primary screen, imaging, HUVEC, immunofluorescence, MLSMR starter and 10KST1 sets (AID 487;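 active = visually confirmed hit in the image check and inhibition above 20%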;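 as to inhibition: signal is fraction of cell area covered by stained E-selectin grains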;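 as to nuclei count: 100% = median nuclei count of all wells on the same plate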); conditions: HUVEC TNFalpha-induced E-selectin immunofluorescence imaging, at 2 µM; inhibition: stronger effect = higher value; nuclei count: measured here: cell number, toxicity
[3] = DUSP6 inhibitors restoring Erk phosphorylation by chemical complementation, primary imaging in DUSP6-transfected HeLa (AID 609); conditions: HeLa MKP-3 transfected, phospho-Erk imaging KS statistic, at 10 µM, cells stimulated with TPA for 15 min;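 as to inhibition: phospho-Erk level distribution per well compared with pooled transfected vehicle control wells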
[4] = target: Dual specificity protein phosphatase 6 (Homo sapiens) (UniProt Q16828); assay: as above; conditions: HeLa MKP-3 transfected, phospho-Erk imaging KS statistic; at 10 µM; stronger effect = higher value; cells stimulated with TPA for 15 min
[5] = target: Voltage-gated potassium channel subunit beta-2 (Rattus norvegicus) (UniProt P62483); assay: KvBeta enzyme negative modulators, primary screen, biochemical, NADPH fluorescence (AID 622;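 active = fluorescence slope higher than the sample average by over 3 SD, cut at about -0.22 in these data, passing the limit was not always enough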;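 also: slope of raw intensity against log time taken from 70 to 1610 s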); conditions: recombinant KvBeta, 4-cyanobenzaldehyde reduction, at 10 µM, stronger effect = higher value
[6] = target: Voltage-gated potassium channel subunit beta-2 (Rattus norvegicus) (UniProt P62483); assay: KvBeta positive modulators, primary screen, biochemical, NADPH fluorescence (AID 623;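 active = NADPH fluorescence slope more negative than the mean of all samples by about 3 SD, 99.7% confidence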;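 also: fluorescence intensity change per second fitted from 20 to 320 s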); conditions: Recombinant KvBeta, NADPH fluorescence decrease slope, 10 min; at 10 µM; stronger effect = lower value
[7] = target: Alpha-2C adrenergic receptor (Homo sapiens) (UniProt P18825); assay: modulators of alpha2C/GIRK thallium flux, primary screen, cell-based, HEK293 alpha2C/GIRK1/2 (AID 624;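 active = fluorescence slope after compound addition differing from the mean of all screened samples at 99.7% confidence, in either direction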;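 also: slope of fluorescence ratio to pre-addition baseline per second over 15 to 24 s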); conditions: thallium flux BTC fluorescence, at 10 µM, actives lie on both sides
[8] = inhibitors of larval lipid processing in zebrafish, primary screen, whole organism, PED6 fluorescence, gall bladder and intestine (AID 686;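 active = a full or partial loss of lipid-probe fluorescence in the fish gall bladder, intestine or both, judged by eye; inactive = no fluorescence loss, or compound toxic to the fish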;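 also: larvae 5 to 7 days old with five fish per well; signal comes from phospholipase A2 cleavage of quenched PED6 carried via bile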); conditions: Zebrafish larvae PED6 lipid processing, fluorescence scoring; screened at 20 µM (by protocol)
How it was run: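 Incubation: overnight exposure of larvae to compound plus PED6 / Test system: live zebrafish larvae aged 5-7 days, whole organism / Amount: 5 larvae per well / Read-out basis: visual per-well fluorescence inhibition score / Signal: visual fluorescence microscopy scoring of gall bladder, gut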

[9] = inhibitors of Chlamydomonas gravitaxis, primary screen, whole organism, Chlamydomonas reinhardtii, WT vs cilia-less mutant, absorbance, 96-well (AID 463189;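 active = inhibition at or above 50% relative to wild type and mutant plate controls; inactive = inhibition below 50%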;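 also: 0% = wild type cc124 cells in DMSO and 100% = ciliumless bld1 mutant cells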); conditions: OD600 absorbance, 2 days, at 10 µM, stronger effect = higher value
[10] = measured here: cell density z-score
[11] = measured here: nuclear c-Myc green intensity z-score
[12] = measured here: nuclear pErk red intensity z-score, stronger effect = higher value

Sequence of Alpha-2C adrenergic receptor (Homo sapiens) (P18825 whole entry, looked up): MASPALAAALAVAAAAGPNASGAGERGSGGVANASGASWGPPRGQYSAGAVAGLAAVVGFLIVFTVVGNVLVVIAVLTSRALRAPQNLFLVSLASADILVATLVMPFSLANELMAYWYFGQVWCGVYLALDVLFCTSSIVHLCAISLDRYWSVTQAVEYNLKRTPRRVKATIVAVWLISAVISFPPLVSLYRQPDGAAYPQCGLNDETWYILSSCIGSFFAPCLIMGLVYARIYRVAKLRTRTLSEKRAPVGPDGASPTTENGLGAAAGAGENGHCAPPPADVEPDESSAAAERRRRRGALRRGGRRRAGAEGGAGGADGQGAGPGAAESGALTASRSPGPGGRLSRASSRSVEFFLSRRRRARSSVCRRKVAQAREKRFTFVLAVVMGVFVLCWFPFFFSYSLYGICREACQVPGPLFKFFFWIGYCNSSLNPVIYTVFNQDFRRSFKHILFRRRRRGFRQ
Sequence of Voltage-gated potassium channel subunit beta-2 (Rattus norvegicus) (P62483 whole entry, looked up): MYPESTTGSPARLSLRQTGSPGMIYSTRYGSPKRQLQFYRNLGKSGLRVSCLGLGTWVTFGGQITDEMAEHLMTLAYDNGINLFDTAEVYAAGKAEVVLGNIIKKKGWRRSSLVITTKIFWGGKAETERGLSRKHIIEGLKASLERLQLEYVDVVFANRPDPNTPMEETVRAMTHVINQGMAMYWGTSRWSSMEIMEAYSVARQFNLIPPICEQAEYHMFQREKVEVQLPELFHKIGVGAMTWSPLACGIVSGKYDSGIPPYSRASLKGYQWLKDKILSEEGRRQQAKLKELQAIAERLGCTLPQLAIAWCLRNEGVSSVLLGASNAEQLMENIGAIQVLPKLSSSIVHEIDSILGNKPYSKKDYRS
Sequence of Dual specificity protein phosphatase 6 (Homo sapiens) (Q16828 whole entry, looked up): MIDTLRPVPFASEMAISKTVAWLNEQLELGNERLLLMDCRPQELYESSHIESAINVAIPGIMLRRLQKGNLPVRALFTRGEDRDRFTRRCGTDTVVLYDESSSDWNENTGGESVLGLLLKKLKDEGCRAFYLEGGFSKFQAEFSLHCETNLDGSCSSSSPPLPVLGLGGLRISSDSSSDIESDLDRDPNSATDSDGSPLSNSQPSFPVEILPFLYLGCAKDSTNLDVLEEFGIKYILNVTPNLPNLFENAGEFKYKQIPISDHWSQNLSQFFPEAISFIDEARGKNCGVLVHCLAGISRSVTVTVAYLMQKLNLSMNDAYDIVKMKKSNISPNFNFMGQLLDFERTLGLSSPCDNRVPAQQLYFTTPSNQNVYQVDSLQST

## CNC(=O)Nc1cccc(NC(=O)NC)n1
[1]
  cell count: 351
  inhibition: -2.8% (inactive)
[2]
  inhibition: -90.3% (inactive)
  nuclei count: 164%
[3]; [10]
  z-score: 0.612
[3]; [11]
  z-score: 0.757
[3]; [12]
  z-score: -1.65
[4]
  inhibition: 11.4% (inactive)
[5]
  fluorescence slope: -0.456 (inactive)
[6]
  NADPH fluorescence slope: -0.000144 (inactive)
[7]
  slope: 0.00525 (inactive)
[8]
  outcome: inactive
[9]
  inhibition: -3.2% (inactive)

## Cc1c(NC(=O)C(CC(=O)O)NCc2ccco2)c(=O)n(-c2ccccc2)n1C (stereo unspecified)
[1]
  cell count: 357
  inhibition: -8% (inactive)
[2]
  inhibition: -112% (inactive)
  nuclei count: 164%
[3]; [10]
  z-score: -0.725
[3]; [11]
  z-score: 2.03
[3]; [12]
  z-score: 1.41
[4]
  inhibition: -5.26% (inactive)
[5]
  fluorescence slope: -0.44 (inactive)
[6]
  NADPH fluorescence slope: -0.000144 (inactive)
[7]
  slope: 0.00721 (inactive)
[8]
  outcome: inactive
[9]
  inhibition: -0.003% (inactive)

## COC(=O)c1ccc(=O)n(Cc2ccc3c(c2)OCO3)c1
[1]
  cell count: 394
  inhibition: -2.1% (inactive)
[2]
  inhibition: -128% (inactive)
  nuclei count: 137%
[3]; [10]
  z-score: 2.55
[3]; [11]
  z-score: 0.425
[3]; [12]
  z-score: -1.58
[4]
  inhibition: 2.46% (inactive)
[5]
  fluorescence slope: -0.427 (inactive)
[6]
  NADPH fluorescence slope: -4.6e-05 (inactive)
[7]
  slope: 0.00627 (inactive)
[8]
  outcome: inactive
[9]
  inhibition: -6.36% (inactive)

## CCOC(=O)C1CCCN(c2nc3ccccc3nc2C(C#N)C(=O)OC(C)C)C1 (stereo unspecified)
[1]
  cell count: 547
  inhibition: -8.3% (inactive)
[2]
  inhibition: 14.3% (inactive)
  nuclei count: 143%
[3]; [10]
  z-score: -1.02
[3]; [11]
  z-score: 0.486
[3]; [12]
  z-score: -0.3
[4]
  inhibition: -7.86% (inactive)
[5]
  fluorescence slope: -0.504 (inactive)
[6]
  NADPH fluorescence slope: -3.6e-05 (inactive)
[7]
  slope: 0.00207 (inactive)
[8]
  outcome: inactive
[9]
  inhibition: 25.2% (inactive)

## CCC1(C)Cc2c(C#N)c(N)sc(=S)c2CO1 (stereo unspecified)
[1]
  cell count: 505
  inhibition: -3.2% (inactive)
[2]
  inhibition: -128% (inactive)
  nuclei count: 140%
[3]; [10]
  z-score: 0.126
[3]; [11]
  z-score: 0.287
[3]; [12]
  z-score: -0.524
[4]
  inhibition: -14% (inactive)
[5]
  fluorescence slope: -0.501 (inactive)
[6]
  NADPH fluorescence slope: -2.4e-05 (inactive)
[7]
  slope: 0.00206 (inactive)
[8]
  outcome: inactive
[9]
  inhibition: 28.8% (inactive)

## CCCCCCn1c(C(C)O)nc2ccccc21 (stereo unspecified)
[1]
  cell count: 528
  inhibition: -16.2% (inactive)
[2]
  inhibition: -111% (inactive)
  nuclei count: 156%
[3]; [10]
  z-score: 1.01
[3]; [11]
  z-score: -0.165
[3]; [12]
  z-score: -1.61
[4]
  inhibition: 11.9% (inactive)
[5]
  fluorescence slope: -0.5 (inactive)
[6]
  NADPH fluorescence slope: -5.9e-05 (inactive)
[7]
  slope: 0.0045 (inactive)
[8]
  outcome: inactive; toxic
[9]
  inhibition: 28% (inactive)

## Cc1ccc2c(=O)c(CN(C)C3CCN(C)CC3)c(C)[nH]c2c1C
[1]
  cell count: 498
  inhibition: -21.3% (inactive)
[2]
  inhibition: -40.5% (inactive)
  nuclei count: 142%
[3]; [10]
  z-score: 0.488
[3]; [11]
  z-score: 0.313
[3]; [12]
  z-score: -0.364
[4]
  inhibition: 1.12% (inactive)
[5]
  fluorescence slope: -0.491 (inactive)
[6]
  NADPH fluorescence slope: -4.5e-05 (inactive)
[7]
  slope: 0.00468 (inactive)
[8]
  outcome: inactive
[9]
  inhibition: 1.23% (inactive)
